Experimental data from ChEMBL document CHEMBL1126771, “Application of a conformationally restricted Phe-Leu dipeptide mimetic to the design of a combined inhibitor of angiotensin I-converting enzyme and neutral endopeptidase 24.11” (J Med Chem, 1993).

Columns and labels:
[1] = target: T1, Angiotensin-converting enzyme (Oryctolagus cuniculus, UniProt P12822); test: Binding affinity of compound against rabbit lung angiotensin I-converting enzyme (ACE) was determined
T1 sequence (P12822 whole entry): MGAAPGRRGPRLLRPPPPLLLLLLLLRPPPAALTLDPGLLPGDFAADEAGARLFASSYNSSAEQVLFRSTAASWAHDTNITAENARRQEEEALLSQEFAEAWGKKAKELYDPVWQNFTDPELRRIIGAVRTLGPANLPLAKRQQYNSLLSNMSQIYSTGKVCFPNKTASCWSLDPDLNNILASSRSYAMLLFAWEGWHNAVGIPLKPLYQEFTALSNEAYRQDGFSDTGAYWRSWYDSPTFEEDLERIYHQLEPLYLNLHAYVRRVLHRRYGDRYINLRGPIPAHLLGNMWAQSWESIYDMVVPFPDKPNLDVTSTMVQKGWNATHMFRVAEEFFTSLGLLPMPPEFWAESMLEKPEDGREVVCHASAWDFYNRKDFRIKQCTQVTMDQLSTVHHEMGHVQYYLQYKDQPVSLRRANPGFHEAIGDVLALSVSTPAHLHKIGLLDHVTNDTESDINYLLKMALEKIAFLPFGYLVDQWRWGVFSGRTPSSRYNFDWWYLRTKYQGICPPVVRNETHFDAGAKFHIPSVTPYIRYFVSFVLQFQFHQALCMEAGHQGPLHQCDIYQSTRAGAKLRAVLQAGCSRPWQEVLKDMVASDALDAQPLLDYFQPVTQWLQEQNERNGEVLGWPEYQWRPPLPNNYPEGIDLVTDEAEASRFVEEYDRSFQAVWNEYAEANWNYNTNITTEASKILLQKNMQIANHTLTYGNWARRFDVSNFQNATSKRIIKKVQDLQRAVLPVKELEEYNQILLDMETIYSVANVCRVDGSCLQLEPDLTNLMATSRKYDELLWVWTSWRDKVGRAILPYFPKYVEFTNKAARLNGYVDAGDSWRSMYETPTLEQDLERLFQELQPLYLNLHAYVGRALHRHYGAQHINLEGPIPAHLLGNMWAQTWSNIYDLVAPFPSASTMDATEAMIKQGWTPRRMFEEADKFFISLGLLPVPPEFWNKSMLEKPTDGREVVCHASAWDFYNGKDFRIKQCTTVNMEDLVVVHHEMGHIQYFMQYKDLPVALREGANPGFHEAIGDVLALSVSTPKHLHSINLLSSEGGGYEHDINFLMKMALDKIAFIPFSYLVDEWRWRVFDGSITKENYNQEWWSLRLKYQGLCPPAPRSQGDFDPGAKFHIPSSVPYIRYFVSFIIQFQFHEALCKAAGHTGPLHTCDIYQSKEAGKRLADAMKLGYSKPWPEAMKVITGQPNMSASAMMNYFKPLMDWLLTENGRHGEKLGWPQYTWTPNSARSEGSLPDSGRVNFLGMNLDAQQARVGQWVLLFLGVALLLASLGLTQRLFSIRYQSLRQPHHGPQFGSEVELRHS
Summary of the method: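 Rabbit lung ACE. Spectrophotometric assay with recrystallized (furylacryloyl)phenylalanyl-glycylglycine as substrate; colored contaminants removed beforehand. Thiol content of inhibitor solutions checked with Ellman's reagent just before testing.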

[2] = target: T2, Neprilysin (Rattus norvegicus, UniProt P07861); test: Binding affinity of compound against rat kidney neutral endopeptidase (NEP) was determined
T2 sequence (P07861 whole entry): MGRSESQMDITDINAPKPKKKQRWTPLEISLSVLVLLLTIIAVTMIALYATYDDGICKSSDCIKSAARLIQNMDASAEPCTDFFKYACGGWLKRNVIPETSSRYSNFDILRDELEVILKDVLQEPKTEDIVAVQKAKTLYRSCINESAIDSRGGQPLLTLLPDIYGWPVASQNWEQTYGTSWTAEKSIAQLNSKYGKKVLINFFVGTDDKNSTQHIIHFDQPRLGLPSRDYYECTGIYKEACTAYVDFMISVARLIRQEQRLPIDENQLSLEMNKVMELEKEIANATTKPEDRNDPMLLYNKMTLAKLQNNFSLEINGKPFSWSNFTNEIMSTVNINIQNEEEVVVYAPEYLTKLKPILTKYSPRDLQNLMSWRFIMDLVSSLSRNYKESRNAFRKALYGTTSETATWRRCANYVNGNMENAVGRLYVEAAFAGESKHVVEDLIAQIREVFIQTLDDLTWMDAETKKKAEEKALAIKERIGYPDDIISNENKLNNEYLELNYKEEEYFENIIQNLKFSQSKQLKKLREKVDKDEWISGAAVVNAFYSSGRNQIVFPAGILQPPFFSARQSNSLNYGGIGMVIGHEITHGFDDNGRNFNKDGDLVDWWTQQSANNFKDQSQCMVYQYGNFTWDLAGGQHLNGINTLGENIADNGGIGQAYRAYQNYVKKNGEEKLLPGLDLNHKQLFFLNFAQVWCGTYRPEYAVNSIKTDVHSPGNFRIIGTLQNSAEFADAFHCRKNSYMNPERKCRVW
Summary of the method: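 Rat kidney NEP. Fluorogenic assay using dansyl-D-Ala-Gly-(p-nitro)Phe-Gly-OH as substrate. Inhibitor solutions assayed for thiol content with Ellman's reagent immediately prior to testing.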

| Compound | Ki [1] [nM] | Ki [2] [nM] |
| --- | --- | --- |
| O=C(O)[C@H](CCc1ccccc1)N[C@@H]1Cc2ccccc2C2CCC[C@H](C(=O)O)N2C1=O (some centres not stated) | 0.004 | > 10000 |
| O=C(NC1Cc2ccccc2C2CCC[C@H](C(=O)O)N2C1=O)C(S)Cc1ccccc1 (stereo in doubt) | 0.11 | 0.08 |
| O=C(NC1Cc2ccccc2C2CCC[C@H](C(=O)O)N2C1=O)C(S)Cc1ccccc1 (stereo in doubt; 11b) | 4.5 | 0.07 |

Continued, values first:

| Ki [1] [nM] | Ki [2] [nM] | Compound |
| --- | --- | --- |
| 2 | 5 | O=C(CS)N[C@@H]1Cc2ccccc2C2CCC[C@H](C(=O)O)N2C1=O (some centres not stated) |
| 2 | > 300 | O=C(O)[C@H]1CCCC2c3ccccc3C[C@@H](CS)C(=O)N21 (stereo in doubt; 3) |
| > 7 | 45 | O=C(O)[C@H]1CCCC2c3ccccc3C[C@@H](CS)C(=O)N21 (stereo in doubt; 4) |
